Assay results published in paper PMC10500652 (ACS Omega, 2023).

Tests used:
Ct-DNA [1] = conditions: value reported in the literature; cited from earlier work
HeLa = assay: MTT cytotoxicity assay, HeLa; format: cell-based, human; conditions: for IC50: read-out: IC50 HeLa, MTT, 48 h incubation; for selectivity factor HeLa: ratio of IC50 HEK-293 / HeLa
Outline: (§1)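 Cells kept in DMEM with 10% FBS, 1% nonessential amino acids and 1% antibiotic-antimycotic at 37 °C, 95% humidity, CO2, and trypsinised at 80% confluence. Seeded 1 × 10^4 cells/well, grown 24 h, then exposed to test compound. MTT read-out at 570 nm, in triplicate. % growth inhibition = 100 − (AD × 100/AB), against vehicle wells.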

MCF-7 = assay: MTT cytotoxicity assay, MCF-7; format: cell-based, human; conditions: for IC50: read-out: IC50 MCF 7, MTT, 48 h incubation; for selectivity factor MCF-7: ratio of IC50 HEK-293 / MCF-7
Outline: as §1

U87MG = assay: MTT cytotoxicity assay, U87MG; format: cell-based, human; conditions: for IC50: read-out: IC50 U87MG, MTT, 48 h incubation; for selectivity factor U87MG: ratio of IC50 HEK-293 / U87MG
Outline: as §1

HEK293 = assay: MTT cytotoxicity assay, HEK293; format: cell-based, human; conditions: read-out: IC50 HEK293, 48 h incubation, normal cell line
Outline: as §1

MCF-7 cells [2] = assay: Apoptosis, Annexin V FITC/PI assay; format: cell-based, human; conditions: 15 μM, 24 h
MCF-7 cells [3] = assay: Cell cycle analysis; format: cell-based, human; conditions: 8 μM, 24 h
Outline: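 MCF-7 cells (1 × 10^6) grown 24 h, exposed to test compound in medium 24 h, then harvested by centrifugation. Fixed at 4 °C overnight and washed twice with cold PBS. Stained 15 min in the dark with 0.05 mg/ml PI plus 0.05 mg/ml RNaseA in sheath fluid. DNA content measured by flow cytometry to give percentage of cells in each cycle phase.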

[4] = Fluorescence quantum yield; format: physicochemical; conditions: relative to quinine sulfate; 0.1% DMSO buffer solution, pH 7.2
Outline: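 Relative emission quantum yield against quinine sulfate in H2SO4 (excitation 350 nm, emission 452 nm, ΦR 0.50). Calculated from integrated emission peak area, absorbance at λmax and refractive indices of sample and reference solvents.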

Solubility = format: physicochemical
[5] = Molar conductivity measurement; format: physicochemical; conditions: for molar conductance ^M in 10% DMSO: 10% aqueous DMSO; for molar conductance ^M in DMSO: pure DMSO
Outline: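 Conductivity of test compound at 3 × 10^-5 M in DMSO and in aqueous DMSO, measured with a conductivity meter of cell constant 1.0 cm^-1.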

Ct-DNA [6] = assay: Ct-DNA binding by UV absorption titration; design: species or system calf; conditions: on titration with Ct-DNA, Tris-HCl/NaCl buffer
Outline: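 UV absorbance titration: Ct-DNA (purity checked by OD 260/280) added stepwise from stock to test compound held fixed at 20 μM in 5 mM Tris-HCl/50 mM NaCl. Intrinsic binding constant Kb from slope/intercept of linear fit. Hypochromicity %H = (A0 − AF)/A0 × 100, AF taken when absorbance stops changing.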

Ct-DNA [7] = assay: Ethidium bromide displacement; format: binding, calf; conditions: for KSV, Stern–Volmer quenching constant: EtBr–Ct-DNA adduct
Outline: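 EtBr–Ct-DNA adduct (EtBr 8 μM) titrated with test compound at 5–60 μM; drop in EtBr emission followed. KSV from linear Stern–Volmer fit of I0/I vs [complex]. Kapp from the concentration giving 50% quenching: Kapp × [compound]50 = KEtBr × [EtBr], with KEtBr 1.0 × 10^7 M^-1.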

BSA = BSA (Bos taurus, UniProt P02769); assay: BSA binding, tryptophan emission quenching; design: species or system bovine; conditions: for KBSA, Stern–Volmer quenching constant: BSA fluorescence at 340 nm; for K, binding constant with BSA / n, number of binding sites: Scatchard plot; for kq, quenching rate constant: from KBSA and τ0 = 1 × 10^–8 s
Outline: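 BSA prepared at 2 × 10^-6 M in Tris-HCl/NaCl buffer and titrated with increasing amounts of aqueous test compound. Mixed gently 5 min after each addition; tryptophan emission read at 340 nm with excitation at 295 nm. KBSA from Stern–Volmer plot of I0/I vs [complex]; kq = KBSA/τ0 with τ0 1 × 10^-8. K and n from log((I0−I)/I) vs log[Q].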

[8] = Lipophilicity, n-octanol/water partition coefficient by shake-flask method; format: physicochemical; conditions: UV detection
Outline: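 Shake-flask partition: test compound dissolved in octanol/water and shaken 24 h. Phases separated by settling over 30 min or centrifuging 5000 rpm for 20 min, collected without cross-contamination. Compound in each phase quantified by UV-vis at room temperature. log Po/w = log([octanol]/[aqueous]); mean of three independent experiments.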

Sequence of BSA (P02769 25-607): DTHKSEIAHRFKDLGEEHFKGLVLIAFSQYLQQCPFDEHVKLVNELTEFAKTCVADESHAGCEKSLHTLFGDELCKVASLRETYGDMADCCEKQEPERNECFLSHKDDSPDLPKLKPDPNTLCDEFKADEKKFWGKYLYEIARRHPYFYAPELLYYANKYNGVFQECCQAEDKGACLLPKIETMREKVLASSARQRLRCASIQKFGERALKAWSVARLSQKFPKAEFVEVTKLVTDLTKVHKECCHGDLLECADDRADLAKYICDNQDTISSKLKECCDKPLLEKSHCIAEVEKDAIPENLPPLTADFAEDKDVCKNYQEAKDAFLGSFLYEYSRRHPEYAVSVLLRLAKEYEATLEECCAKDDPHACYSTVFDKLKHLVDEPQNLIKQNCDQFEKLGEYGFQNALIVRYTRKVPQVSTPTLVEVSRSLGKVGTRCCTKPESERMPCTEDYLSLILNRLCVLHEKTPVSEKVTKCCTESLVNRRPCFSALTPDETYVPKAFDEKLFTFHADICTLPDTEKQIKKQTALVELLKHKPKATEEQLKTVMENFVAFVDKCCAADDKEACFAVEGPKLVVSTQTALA

Row | Molecule | IC50 (HeLa) [µM] | IC50 (MCF-7) [µM] | IC50 (U87MG) [µM] | IC50 (HEK293) [µM] | quantum yield (ϕf) [4] | solubility in water / aqueous medium (Solubility) | molar conductance ^M in 10% DMSO [5] [S cm^2 mol^–1] | molar conductance ^M in DMSO [5] [S cm^2 mol^–1] | Δε, change in molar absorptivity (Ct-DNA [6]) [%] | KSV, Stern–Volmer quenching constant (Ct-DNA [7]) | KBSA, Stern–Volmer quenching constant (BSA) | K, binding constant with BSA (BSA) | n, number of binding sites (BSA) | kq, quenching rate constant (BSA) | selectivity factor HeLa (HeLa) | selectivity factor MCF-7 (MCF-7) | selectivity factor U87MG (U87MG) | further results
1 | CC[n+]1c(-c2ccccc2)c2cc(N)ccc2c2ccc(N)cc21 [EtBr, Ethidium bromide] | – | – | – | – | – | – | – | – | – | – | – | – | – | – | – | – | – | KEtBr, binding constant of EtBr to DNA (Ct-DNA [1]): 1.0 × 10^7 M^–1
2 | N.N.[Cl][Pt][Cl] [cisplatin, cis-diamminedichloroplatinum(II), reference compound] | 16.4 ± 0.16 | 20.1 ± 1.6 | 16.9 ± 2.1 | 34.8 | – | – | – | – | – | – | – | – | – | – | – | – | – | early apoptosis (MCF-7 cells [2]): 12.00%; late apoptosis (MCF-7 cells [2]): 32.04%; necrotic cells (MCF-7 cells [2]): 3.12%
3 | COc1cc2c(c(OC)c1OC)-c1ccc(OC)c(=O)cc1[C@@H](NC(C)=O)CC2 [colchicine] | – | – | – | – | – | – | – | – | – | – | – | – | – | – | – | – | – | G0/G1 phase cells (MCF-7 cells [3]): 54.11%; G2/M phase cells (MCF-7 cells [3]): 34.60%; S phase cells (MCF-7 cells [3]): 8.30%; sub-G0 phase cells (MCF-7 cells [3]): 0.64%
4 | [(η^5-Cp*)Ir^IIICl(K^2-N,N-2(2-(4-(4-(Pyridin-2-yl)-1H-1,2,3-triazol-1-yl)butoxy)phenyl)benzo[d]thiazole)]Cl [Complex 7b] | 15.8 ± 0.7 | 40.9 ± 1.8 | > 100 | > 100 | 0.0004 | very good solubility in aqueous medium | 26 | 5 | 46.66 | 4 × 10^3 M^–1 | 0.201 × 10^6 M^–1 | 0.057 × 10^6 M^–1 | 1.33 | 2.01 × 10^13 M^–1 s^–1 | 6.31 | 2.45 | 1 | Kapp, apparent DNA-binding constant (Ct-DNA [7]; 50% quenching, [EtBr] = 8 μM, [DNA] = 120 μM): 0.14 × 10^7 M^–1
5 | [Re^I(CO)3Cl(K^2-N,N-2-(2-(4-(4-(Pyridin-2-yl)-1H-1,2,3-triazol-1-yl)butoxy)phenyl)benzo[d]thiazole)] [Complex 7c] | 19.4 ± 0.19 | 40.9 ± 1.4 | 76 ± 3.5 | > 100 | 0.0140 | poor solubility in water | 22 | 9 | 27.12 | 8.2 × 10^3 M^–1 | 0.296 × 10^6 M^–1 | 0.087 × 10^6 M^–1 | 1.21 | 2.9 × 10^13 M^–1 s^–1 | 5.15 | 2.44 | 1.31 | log Po/w (n-octanol/water partition coefficient) [8]: 0.3180
